Screens from PubChem.
PRMT1 inh: blocks human protein arginine methyltransferase 1 | Q99873 | recombinant PRMT1, activity-based probe fluorescence polarization | inhibition, % at 2.79 µM | 370,000 tested, 1.3% active | AID 652257;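 active = inhibition above about 21% made by adding two undisclosed values, limit read from the data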
SIAE primary: blocks human sialic acid acetylesterase; Q9HAT2; SIAE FP-Rh probe binding, fluorescence polarization; inhibition, % at 9.66 µM; 370,000 tested, 0.69% active;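 active = inhibition above a cutoff: mean of compounds within the control limits plus 3 SD of those, cut at about 17% in these data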;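 also: 0% = plate median of compound wells and 100% = probe without SIAE protein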
Target sequence (Q9HAT2 whole entry, looked up): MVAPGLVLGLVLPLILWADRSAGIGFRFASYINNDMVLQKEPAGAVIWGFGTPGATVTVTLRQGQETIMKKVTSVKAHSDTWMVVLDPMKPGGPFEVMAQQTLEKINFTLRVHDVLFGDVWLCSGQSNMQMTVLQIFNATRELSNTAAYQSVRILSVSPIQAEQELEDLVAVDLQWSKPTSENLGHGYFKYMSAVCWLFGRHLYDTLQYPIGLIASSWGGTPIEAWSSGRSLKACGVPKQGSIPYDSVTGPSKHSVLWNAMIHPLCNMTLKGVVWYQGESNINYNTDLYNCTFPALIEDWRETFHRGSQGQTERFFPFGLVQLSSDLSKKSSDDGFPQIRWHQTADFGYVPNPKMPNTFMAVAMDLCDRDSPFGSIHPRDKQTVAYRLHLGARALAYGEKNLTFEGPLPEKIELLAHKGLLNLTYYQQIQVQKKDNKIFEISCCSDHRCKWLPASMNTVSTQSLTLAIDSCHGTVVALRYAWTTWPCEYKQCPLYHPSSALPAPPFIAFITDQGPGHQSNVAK
mABHD4 FP: ABHD4 (mouse) inhibition, primary FP screen; Q8VD66; purified mABHD4, FP-Rh probe fluorescence polarization; inhibition, % at 8.92 µM; 370,000 tested, 0.54% active; AID 720543;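 active = inhibition exceeding the mean over every tested compound plus 3 SD, cut at about 30% in these data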;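 also: 0% = plate median of compound wells and 100% = S159A mutant with DMSO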
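Assay system: mouse ABHD4 enzyme, wild type / Also added: fluorescent activity-based probe FP-Rh / Doses: single nominal dose of 8.92 µM, 0.89% DMSO final / Timing: 45 min compound pre-incubation plus 60 min probe step, 25 °C / Signal: FP readout, ex 525 nm / em 598 nm / Control set: S159A mutant/DMSO as 100%, compound-well median as 0%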
TCR-CD3 inh: inhibitors of human TCR-CD3 interaction | inhibition, % at 9.4 µM | 360,000 tested, 0.37% active | TAMRA-labeled TCR probe fluorescence, biochemical; in the data active = inhibition above about 19%;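 also: recombinant mutant TCR 2C K166C tagged with TAMRA read by polarization; 0% = receptor in buffer alone and 100% = receptor with positive control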
rCAG binder: molecules binding r(CAG) RNA repeats; r(CAG) RNA repeat, TO-PRO-1 dye displacement fluorescence; inhibition, % at 3 µM; 370,000 tested, 1.3% active;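 active = inhibition above the plate cutoff, the mean of all test compounds on that plate plus 3 SD, cut at about 35% in these data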;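 also: 0% = DMSO alone and 100% = 100 µM mitoxantrone as full dye displacement; higher means more dye released from RNA so lower well fluorescence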
Starred values were filed as active, the others as inactive; nt = no result given. Compounds with a hit are over-represented: about 3.3% of the library has one in this group of screens.

SMILES | PRMT1 inh | SIAE primary | mABHD4 FP | TCR-CD3 inh | rCAG binder
CN=c1scc(-c2ccco2)n1/N=C/c1ccc(O)c(O)c1 | 9 | -2 | 40* | 15 | 31
C=CCn1c(SCC(=O)Nc2ccccc2-c2ccccc2)nnc1-c1ccc(Cl)cc1 | -3 | 2 | -9 | nt | 5
O=S(=O)(Nc1nc2ccccc2nc1Cl)c1cccc(C(F)(F)F)c1 | -2 | 1 | -11 | 2 | 42*
Cc1ccc(OCC(=O)c2cc(C)c(C)cc2C)c([N+](=O)[O-])n1 | 24* | -1 | 0 | -5 | 14
Cc1cccc(C(=O)Nc2c(-c3ccc(C(F)(F)F)cc3)nc3ncccn23)c1 | 1 | 2 | -2 | nt | 4
CCOC(=O)N1CCN(S(=O)(=O)c2ccc(C(=O)Nc3nc4c(s3)CC(C)CC4)cc2)CC1 (stereo unspecified) | 4 | -5 | 1 | -2 | 0
COCCCn1c(SCc2nnc(-c3ccc(OC)c(OC)c3)o2)nc2ccccc2c1=O | 2 | -7 | 17 | -1 | -3
C#CCN(CC=C)Cc1ccc(OC)cc1OC | 2 | -4 | 0 | nt | 1
CCN(CC(=O)Nc1ccc(NC(C)=O)cc1)C(=O)/C=C/c1ccc(C)o1 | 24* | -4 | 1 | 6 | 3
CCCCc1ccc(-n2c(Cc3cccs3)n[nH]c2=S)cc1 | 21* | -3 | -2 | 4 | 7
CC(C)[C@H](NC(=O)N1CCOCC1)C(=O)N1CCC[C@H]1C(=O)NCc1ccccc1 | -2 | 3 | 4 | 1 | 1
Cc1ccc(P(=O)(CSC(=N)N)c2ccc(C)cc2)cc1 | 70* | 1 | 0 | 7 | 2
CC(C)CCNC(=O)C(NS(=O)(=O)c1ccc2c(c1)c(=O)n(C)c(=O)n2C)c1ccccc1 (stereo unspecified) | 21* | -6 | -2 | 4 | -2
O=C(NCc1ccco1)c1cccc2c1C(=O)c1ccc(/C=C/c3ccccc3)cc1S2(=O)=O | 29* | -4 | 6 | -2 | 39*
CC(C)CNC(=O)OCc1cn(Cc2ccccc2C(F)(F)F)nn1 | 2 | 0 | -2 | nt | 3
COc1ccc(Cl)cc1NC(=O)CSc1nnc(Cc2ccc(C)cc2)c(=O)[nH]1 | 24* | -12 | -27 | 1 | 75*
CCOc1ccc(NC(=O)Nc2nc3ccc(S(C)(=O)=O)cc3s2)cc1 | 0 | 16 | 2 | 1 | 39*
O=C(O)CN1C(=O)C2C3C=CC(C2C1=O)C1C(=O)N(CC(=O)O)C(=O)C31 (stereo unspecified) | 5 | -7 | 4 | -5 | 0
CN1C2=NC(c3ccccc3)CC(=O)N2/C(=C\c2ccccc2)C1c1ccccc1C(F)(F)F (stereo unspecified) | 1 | -4 | -16 | nt | nt
CC(=O)c1c(C)[nH]c(C(=O)Nc2ccccc2C)c1C | 4 | 1 | 2 | nt | nt
CC(C)(C)c1ccc(-c2nnc3sc(COc4ccccc4)nn23)cc1 | 1 | 4 | -1 | nt | 0
CC(=O)c1c(N2CCOCC2)nc2ccc(Br)cc2c1-c1ccccc1 | 1 | 19* | 3 | -5 | -2
Cc1ccc(C)c(N2CCN(C(=O)c3cc4sccc4n3C)CC2)c1 | 22* | 7 | 2 | 0 | 7
COc1ccccc1CCNC(=O)CCSc1nc(-c2ccco2)cc(C(F)(F)F)n1 | 23* | -5 | -18 | -9 | 34
CC(=O)N(c1ccccc1C)C1CCCC1 | 0 | -7 | 4 | 0 | -2
SMILES | PRMT1 inh | SIAE primary | mABHD4 FP | TCR-CD3 inh | rCAG binder
COc1ccc(N=C2S/C(=C\c3ccc(OCC(=O)O)cc3)C(=O)N2CCc2c[nH]c3ccccc23)cc1 | 5 | -7 | -1 | 4 | 68*
COc1ccc(NC(=O)C(CCCCNC(=O)OC(C)(C)C)NC2(C(=O)NCCc3c[nH]c4ccccc34)CCCCC2)cc1 (stereo unspecified) | 0 | 8 | -8 | nt | nt
Cc1ccc(-c2cc(-c3nnc4sc(COc5ccccc5)nn34)[nH]n2)cc1 | 4 | 5 | -6 | nt | 7
COc1c(/C=N/Nc2nc(N3CCCCC3)nc(N3CCCCC3)n2)cccc1[N+](=O)[O-] | 5 | 0 | 4 | -3 | 0
Cc1ccc(C(=O)NC2CCCCN(Cc3cccc(Cl)c3)C2=O)c(C)c1 (stereo unspecified) | 0 | -1 | 3 | nt | -2
O=C(Nc1ccc(Cl)c(Cl)c1)Nc1nnc(-c2ccncc2)s1 | -1 | 4 | 0 | -1 | 16
N#CC(C#N)=C(N)/C(C#N)=C/c1cc(O)c(O)c(O)c1 | 20 | -14 | 33* | 6 | 11
CO[C@@]1(NC(=O)CSCC#N)C(=O)N2C(C(=O)O)=C(CSc3nnnn3C)CS[C@@H]21 | 10 | 7 | -2 | -3 | 52*
c1ccc(C2Nc3ccccc3-c3nc4ccccc4n32)cc1 (stereo unspecified) | 2 | 6 | 7 | 5 | 1
CCN1Cc2nnn(Cc3ccc(C)cc3)c2-c2ccccc2S1(=O)=O | 2 | -2 | 1 | nt | 0
CCN(CC)C1CC(=O)N(c2ccc(Br)cc2)C1=O (stereo unspecified) | 46* | 9 | 2 | 3 | 7
N#CCNC1CC(=O)N(c2ccc(F)cc2)C1=O (stereo unspecified) | 22* | -4 | 0 | -3 | -1
Cc1ccnc(SCc2cc(=O)c(OC(=O)c3ccc([N+](=O)[O-])cc3)co2)n1 | 11 | -2 | 4 | nt | nt
COc1ccc(NS(=O)(=O)c2nnc(NC(=O)c3ccccc3F)s2)cc1 | 4 | 1 | -1 | -4 | 19
CC(=O)Oc1cc2oc(=O)cc(C)c2cc1OC(C)=O | 21* | -6 | 8 | 9 | 2
O=C1CC(NCc2ccc(F)cc2)C(=O)N1c1ccccc1 (stereo unspecified) | 22* | -6 | 2 | -1 | -2
COc1cc(/C=C2\SC(=O)N(c3ccc(O)cc3)C2=O)cc(OC)c1OC | 0 | 1 | 2 | 2 | -1
COc1cc(NCCCCCCN)c2ncccc2c1OC | 4 | 7 | 40* | 14 | 7
CCCNc1c(NS(=O)(=O)c2cccs2)c(=O)oc2ccccc12 | 0 | 5 | -3 | 4 | 1
CC1COCC(C)N1S(=O)(=O)c1ccc2c(c1)CCN2C(=O)C1CCC1 (stereo unspecified) | -2 | 4 | 1 | nt | 2
O=C1NN(c2ccccc2)C(=O)/C1=C\c1ccccc1OCC(=O)N1CCOCC1 | 21* | 9 | 2 | 3 | 20
Cc1ccc(S(=O)(=O)N2CCOCC2)cc1NC(=O)CSc1nnc(C2CC2)n1C1CC1 | -1 | 1 | 12 | 2 | -2
Cc1cccc(Nc2n[nH]c(=S)s2)c1C | 24* | 9 | 0 | 5 | 1
